ChEMBL document CHEMBL1121744, “Synthesis and antihypertensive activity of a series of 8-substituted 1-oxa-3,8-diazaspiro[4.5]decan-2-ones” (J Med Chem, 1981)
Where “and” joins values, the source holds several entries; their conditions need not be identical. Equal entries are not always repeated. Calls of active or inactive are those of the source. The rule behind the calls is not given here.

Columns and labels:
[1] = tested on: Rattus norvegicus; assay: The antihypertensive activity as percentage fall in systolic blood pressure in spontaneously hypertensive rats after a period of 1 hr for a dose of 100 mg/kg po; assay type: functional, Artery
Method in brief: (§1)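 Male Okamoto-Aoki SHR, trained, in groups of four matched for mean systolic pressure; one group per run received water vehicle. Oral dosing in water (0.1 mL per 10 g) on two consecutive mornings. After the day-2 dose, rats were restrained at 30.0 ± 1.0 °C. Systolic pressure was read by tail cuff (inflated to 300 mmHg, first pulse) at 1–4 h. % fall is versus the untreated control group, by 1-tail t test (p ≤ 0.05).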

[2] = tested on: Rattus norvegicus; assay: The antihypertensive activity as percentage fall in systolic blood pressure in spontaneously hypertensive rats after a period of 4 hr for a dose of 100 mg/kg po; NS=Not significant; assay type: functional, organism-based; set-up: dose 100 mg/kg; details: Artery; method in brief: as §1
[3] = (§2) Distribution coefficient between 1-Octanol and phosphate buffer at pH7.4; assay type: physicochemical; details: 1-octanol/phosphate buffer, pH 7.4
[4] = tested on: Rattus norvegicus; assay: Antihypertensive activity as percentage fall in systolic blood pressure in spontaneously hypertensive rats after a period of 1 hr for a dose of 50 mg/kg po; assay type: functional, organism-based; set-up: dose 50 mg/kg; details: Artery; method in brief: as §1
[5] = tested on: Rattus norvegicus; assay: Antihypertensive activity as percentage fall in systolic blood pressure in spontaneously hypertensive rats after a period of 4 hr for a dose of 50 mg/kg; assay type: functional, organism-based; set-up: dose 50 mg/kg; details: Artery; method in brief: as §1
[6] = tested on: Rattus norvegicus; assay: The antihypertensive activity as percentage fall in systolic blood pressure in spontaneously hypertensive rats after a period of 3 hr for a dose of 100 mg/kg po; assay type: functional, Artery; method in brief: as §1
[7] = tested on: Rattus norvegicus; assay: The antihypertensive activity as percentage fall in systolic blood pressure in spontaneously hypertensive rats after a period of 2 hr for a dose of 100 mg/kg po; assay type: functional, Artery; method in brief: as §1
[8] = tested on: Rattus norvegicus; assay: Antihypertensive activity as percentage fall in systolic blood pressure in spontaneously hypertensive rats after a period of 2 hr for a dose of 50 mg/kg; assay type: functional, organism-based; set-up: dose 50 mg/kg; details: Artery; method in brief: as §1
[9] = tested on: Rattus norvegicus; assay: Antihypertensive activity as percentage fall in systolic blood pressure in spontaneously hypertensive rats after a period of 3 h for a dose of 50 mg/kg; assay type: functional, organism-based; set-up: dose 50 mg/kg; details: Artery; method in brief: as §1
[10] = as §2; assay type: physicochemical; details: 1-octanol/phosphate buffer, pH 7.4; remark: listed apart in the source
Method in brief: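 Octanol/buffer distribution measured at pH 7.4 in phosphate with sodium chloride. Either HPLC (0.004 M) or shake flask.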

[11] = tested on: Rattus norvegicus; assay: Antihypertensive activity as percentage fall in systolic blood pressure in spontaneously hypertensive rats after a period of 1 hr for a dose of 50 mg/kg po; NS=Not significant; assay type: functional, organism-based; set-up: dose 50 mg/kg; details: Artery
Method in brief: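 Male Okamoto-Aoki SHR, trained, in groups of four matched for systolic pressure, with a concurrent vehicle control group. Oral dosing on two consecutive mornings, in water as solution or suspension at 0.1 mL/10 g. On day 2 rats were restrained at 30.0 ± 1.0 °C. Tail-cuff systolic pressure, four traces per rat, read at each hour. Per cent fall versus control; 1-tail t test, p ≤ 0.05.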

[12] = tested on: Rattus norvegicus; assay: The antihypertensive activity as percentage fall in systolic blood pressure in spontaneously hypertensive rats after a period of 1 hr for a dose of 25 mg/kg po; assay type: functional, Artery; method in brief: as §1
[13] = tested on: Rattus norvegicus; assay: The antihypertensive activity as percentage fall in systolic blood pressure in spontaneously hypertensive rats after a period of 2 hr for a dose of 25 mg/kg po; NS=Not significant; assay type: functional, organism-based; set-up: dose 25 mg/kg; details: Artery; method in brief: as §1
[14] = tested on: Rattus norvegicus; assay: The antihypertensive activity as percentage fall in systolic blood pressure in spontaneously hypertensive rats after a period of 3 hr for a dose of 25 mg/kg po; NS=Not significant; assay type: functional, organism-based; set-up: dose 25 mg/kg; details: Artery; method in brief: as §1
[15] = tested on: Rattus norvegicus; assay: Antihypertensive activity as percentage fall in systolic blood pressure in spontaneously hypertensive rats after a period of 1 hr for a dose of 50 mg/kg; assay type: functional, Artery; method in brief: as §1
[16] = tested on: Rattus norvegicus; assay: Percentage fall in systolic blood pressure in spontaneously hypertensive rats after 2 hr following 50 mg/kg p.o.; assay type: functional, Artery; details: route oral, 50 mg/kg; method in brief: as §1
[17] = tested on: Rattus norvegicus; assay: The antihypertensive activity as percentage fall in systolic blood pressure in spontaneously hypertensive rats after a period of 4 hr for a dose of 25 mg/kg po; NS=Not significant; assay type: functional, organism-based; set-up: dose 25 mg/kg; details: Artery; method in brief: as §1
[18] = tested on: Rattus norvegicus; assay: Percentage fall in systolic blood pressure in spontaneously hypertensive rats after 3 h following 50 mg/kg p.o.; assay type: functional, Artery; details: route oral; method in brief: as §1

| Compound | Decrease in blood pressure [1] [%] | Decrease in blood pressure [2] | logD [3] | Decrease in blood pressure [4] | Decrease in blood pressure [5] | Decrease in blood pressure [6] [%] | Decrease in blood pressure [7] [%] | Decrease in blood pressure [8] | Decrease in blood pressure [9] | logD [10] | Decrease in blood pressure [11] | Decrease in blood pressure [12] [%] | Decrease in blood pressure [13] | Decrease in blood pressure [14] | Decrease in blood pressure [15] [%] | Decrease in blood pressure [16] | Decrease in blood pressure [17] | Decrease in blood pressure [18] [%] |
| --- | --- | --- | --- | --- | --- | --- | --- | --- | --- | --- | --- | --- | --- | --- | --- | --- | --- | --- |
| CC1NC(=O)OC12CCN(CC(O)C1COc3ccccc3O1)CC2 (configuration not stated) | 15 | inactive | 1.21 | Not significant | Not significant | 14 | 15 | Not significant | Not significant |  |  |  |  |  |  |  |  |  |
| CCN1CC2(CCN(CCc3c[nH]c4ccccc34)CC2)OC1=O |  |  |  |  | Not significant |  |  | Not significant | Not significant | 1.92 | inactive |  |  |  |  |  |  |  |
| CC(C)N1CC2(CCN(CC(O)C3COc4ccccc4O3)CC2)OC1=O (configuration not stated) |  |  |  |  |  |  |  |  |  | 2.05 |  | 14 | inactive | inactive | 26 | 20% and 16% | inactive | 16 |
